This data set can be described thus: Toxicity liver stage against HepG2, at 10uM. Type of data set: cell-based. Also on record: test concentration 10 uM, cell line HepG2-A16-CD81EGFP. As to conditions: human, HepG2-A16-CD81EGFP cells; read-out: INHIBITION
In a few lines:
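Uninfected HepG2-A16-CD81EGFP cells, 3 × 10^3 per well, 1536-well, plated on prespotted compound at 10 μM final, parasite-free screening media added to match infected plates; puromycin 10 μM positive, DMSO 0.5% negative; run in parallel with 48 h PbLuc assay at 37 °C, 5% CO2; viability by CellTiter-Glo luminescence, normalized to controls.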

Consider 95 molecules from ChEMBL document CHEMBL4513216, “Probing the Open Global Health Chemical Diversity Library for Multistage-Active Starting Points for Next-Generation Antimalarials” (ACS Infect Dis, 2020).

With `CCCc1noc(C(C)N2CCN(Cc3nc(C)c(C)o3)CC2)n1` (stereo not given), the cytotoxicity at 10 µM was -10.6%.
The value for `COCCN1CCCC2(CCN(Cc3nnc(C4CC4)o3)C2)C1=O` (stereo not given) was 0.15%; that for `O=c1[nH]nc2c(N3CCC(NC4CCOCC4)CC3)nccn12` was 7.19%; that for `Cc1ccc(CN2CCOC3(CCCN(C(=O)c4ccco4)C3)C2)s1` (stereo not given) was -10.3%.
Then `Cc1ccc2[nH]c(C(=O)NCCCn3ccnn3)c(C)c2c1`, with 5.36%; and `COCCn1c2c(ccc1=O)CC(NCc1cnn(C)c1)CC2` (stereo not given), with -103%; and `Cc1cnc(CN2CCN(c3nc(C)cs3)C(C)C2)cn1` (stereo not given), with 2.74%.
Then `NC(=O)CN(Cc1ncc(-c2ccc(F)cc2)o1)C1CCCC1`, with -6.19%; and `CC(=O)NC(C)C(=O)NCc1ccc(N2CCNC(=O)C2)cc1` (stereo not given), with 2.03%.
Consider `CCN1C[C@H]2[C@@H](C1)N(c1ncc(F)cn1)CC[C@H]2OC`, for which the cytotoxicity at 10 µM was found to be 3.5%.
In the case of `Cc1cnn(CC2CCCN2Cc2nc3ccccc3c(=O)[nH]2)c1` (stereo not given), the cytotoxicity at 10 µM was -4.82%.
The value for `Cc1ccc(NCc2nc3n(n2)CCCCC3)c(C)c1` was 4.7%.
The value for `Cc1nc(NCc2ccco2)nc2c1COCC21CCNC1` (stereo not given) was 10.3%.
The value for `CCC(O)CN1CCN(C(=O)c2ccn(-c3cccc(F)c3)n2)CC1` (stereo not given) was -1.65%.
Take `COCCOc1ncccc1C(=O)N(C)c1ccc(OC)nc1`: the cytotoxicity at 10 µM is -44.4%.
Then `CCc1ccc(C2CC(=O)Nc3c2c(=O)n(C)c2ncnn32)cc1` (stereo not given), with 8.16%; and `COc1ccc(CC(=O)N2CC[C@@]3(O)CCNC[C@H]3C2)c(OC)c1`, with 4.26%; and `CC(=O)N1CCC2(CCN(CC(C)C)C2)C1` (stereo not given), with 5.41%.
`CCN1CC(COC(=O)c2cccc(Br)c2)CC1=O` (stereo not given): the cytotoxicity at 10 µM was determined as 4.91%.
In the case of `Cc1nn(C)c2c(N(C)Cc3cccs3)nc(C3CC3)nc12`, the cytotoxicity at 10 µM is -126%.
The value for `OCCn1cc(CN2CCN(CCOCC(F)(F)F)CC2)cn1` was -10.7%.
The value for `O=C1CCC2(CCCN(C(=O)NCc3ccccc3)CC2)N1` (stereo not given) was 5.23%; that for `CC(C)(C)C(=O)N1CCCC1(C(=O)N1CCCC1)c1cnccn1` (stereo not given) was 4.84%; that for `Fc1cccc(-n2nc(C3CC3)nc2CCn2cnnn2)c1` was -0.174%.
The value for `O=C(CCn1nc(-c2cccs2)oc1=O)Nc1cccc(F)c1` was -5.21%; that for `O=C(c1c2c(NCC3CC3)ncnc2n2ccccc12)N1CCOCC1` was 9.82%.
`COCCN1CCC(c2nc3ccc(-c4ccccc4)cn3n2)CC1`: the cytotoxicity at 10 µM is -8.84%.
Turning to `O=C1NCc2ccccc2CC12CCN(Cc1ccncc1Cl)C2` (stereo not given), the cytotoxicity at 10 µM was determined as 8.27%.
The value for `O=C(Cc1cccs1)N1C[C@@H]2CN(Cc3ccoc3)CCO[C@@H]2C1` was -70.8%; that for `Cc1cc(C)n(C2CN(Cc3noc(-c4ccccc4)n3)C2)n1` was -12.8%.
For `Cn1cc(C(=O)N2CCN(Cc3ccccn3)CC2)ccc1=O`, the cytotoxicity at 10 µM was 6.85%.
As to `CCS(=O)(=O)N1CCC2(CCCN(Cc3ccc(F)c(F)c3)C2=O)C1` (stereo not given), the cytotoxicity at 10 µM was 17.6%.
The value for `COCCNc1nc2c(c(NCc3cnc(C)cn3)n1)CCNCC2` was -0.106%.
Then `CN(Cc1cnccn1)C(=O)[C@@]12CNC[C@@H]1CN(Cc1ccccc1)C2`, with -2.59%; and `CN(C)CCn1ccnc1C1CCCN(C(=O)CCc2cccnc2)C1` (stereo not given), with -3.64%; and `Cn1ccnc1CN1C(=O)CO[C@H]2CN(CCCc3ccccc3)C[C@H]21`, with 4.22%.
With `CC(C)=Cc1c(-c2ccccc2)ncn1CCS(C)(=O)=O`, the cytotoxicity at 10 µM is -3.15%.
The value for `COc1cccc(-c2n[nH]cc2C(=O)NC(C)CC(=O)O)c1` (stereo not given) was -8.91%; that for `Cc1cn2c(n1)CCC(NC(=O)CCCOCc1ccccc1)C2` (stereo not given) was -3.55%.
The value for `CC(C)CN1C(=O)CO[C@@H]2CN(C(=O)C3CCOCC3)C[C@H]21` was -88.1%.
The value for `COC(=O)[C@H](CSC)Nc1nc(C2CCCC2)nc2c1cnn2C` was -52.6%; that for `O=C(COC1CCOC1)N(CC(F)F)c1cccc(Cl)c1` (stereo not given) was 3.44%; that for `c1csc(-c2nc(CN3CCCC3Cn3cncn3)co2)c1` (stereo not given) was -11.5%.
For the molecule `CNC(=O)C1CN(c2ccnc(C)n2)CCN1Cc1ccccc1` (stereo not given), the cytotoxicity at 10 µM came to 8.48%.
Then `CC(Cn1ccnc1)NCc1cc(Br)c2c(c1)OCO2` (stereo not given), with 12.9%.
Then `Cc1cnc(C(=O)N2CCc3ncnc(-c4cnn(C)c4)c3CC2)cn1`, with 0.588%; and `Cn1ncc(N2CCOC(CCNC(=O)CO)C2)cc1=O` (stereo not given), with -8.58%.
Then `COc1ccc(CC(=O)Nc2ccc3ncn(C(C)C)c(=O)c3c2)cc1`, with 3.97%; and `COc1cccc(-c2noc3c2CN(c2ncnc4c2CCC4)CC3)c1`, with 51%; and `CNC(=O)N1CCc2nc(C(=O)Nc3cccnc3)sc2CC1`, with 1.99%.
Consider `COCc1cc(NCCc2ccc(S(N)(=O)=O)cc2)n2nccc2n1`, for which the cytotoxicity at 10 µM amounted to 6.45%.
Regarding `CC(C)(C)c1ncc(C(=O)NCc2cccc(C(=O)N3CCCC3)c2)s1`, the cytotoxicity at 10 µM was -4.57%.
As to `Cn1cc(C2COC3(CCN(C(=O)c4ccc(F)cc4)CC3)C2)cn1` (stereo not given), the cytotoxicity at 10 µM amounted to 8.31%.
The value for `Cc1ccc(CN2C[C@H]3CN(C(=O)c4ccno4)CCN3C2=O)cc1` was -2.07%; that for `Cc1ccc2nc(C)cc(C(=O)NC(C)c3nnn[nH]3)c2c1` (stereo not given) was 7.8%; that for `Cn1cc(N2CC3(CCN(CC4CCC4)CC3)OCC2=O)cn1` was -0.269%.
As to `Cc1nc(N2CCN(C(=O)C3CC3)CC2)c2c(n1)c(C)nn2C`, the cytotoxicity at 10 µM amounted to 5.42%.
Turning to `CCC(O)CN(CC(=O)Nc1cc(C)no1)c1ccccc1` (stereo not given), the cytotoxicity at 10 µM is -2.59%.
The value for `CSc1ccc(NC(=O)NCC(O)C(C)C)cc1F` (stereo not given) was 6.93%.
`CC(C)(C)c1ccc(CN2C[C@H]3CC(O)C[C@H]3C2)c(OCC(N)=O)c1` (stereo not given in full): the cytotoxicity at 10 µM is 2.71%.
For the molecule `CC(=O)N1CCC(N2CCOC[C@H]2c2nc(-c3cccnc3)c[nH]2)CC1`, the cytotoxicity at 10 µM was determined as 1.35%.
The value for `CCCN1C[C@@H]2CC[C@H]1CN(Cc1ccc(-n3cccn3)cc1)C2` was 5.05%; that for `CCc1cc(NCc2cc(CC(C)C)on2)n2nccc2n1` was 3.59%; that for `Cn1nccc1C1CCN(Cc2csc(-c3ncccn3)n2)CC1` was -1.91%.
Consider `Cn1nc2c(cc1=O)CN(CCOc1ccccc1C#N)CC2`, for which the cytotoxicity at 10 µM came to 18%.
Then `CC1CCN(c2nc(O)cc(C3CC(=O)N(C4CCCCC4)C3)n2)CC1` (stereo not given), with 3.81%; and `COc1cccc(OCCc2nnc(NC(C)=O)s2)c1`, with 4.84%; and `CCCOC(=O)N1CCCC2(CCN(Cc3cccc(C#N)c3)C2)C1` (stereo not given), with -4.59%.
The value for `O=C(c1ccsc1)N1CCOC2(CCN(Cc3cccnc3)CC2)C1` was -3.12%.
`CC(C)(C)n1ncc2c(=O)n(CC(=O)NCCc3ccccc3)cnc21`: the cytotoxicity at 10 µM is -11.3%.
Consider `COCCCN(CCOC)C(=O)Nc1ccccc1Br`, for which the cytotoxicity at 10 µM was 5.86%.
On to `Cc1nn(C)c2c(NC3CCCC3)nc(C3CC3)nc12`, for which the cytotoxicity at 10 µM is -0.801%.
Consider `Fc1cccnc1N1CCOCC2(CCCNC2)C1` (stereo not given), for which the cytotoxicity at 10 µM came out at 3.44%.
For the molecule `COc1c(F)cc(CN2CCC3(CC2)CN(C)C(=O)O3)cc1Cl`, the cytotoxicity at 10 µM stood at 8.08%.
The value for `Cc1ncsc1CN1C[C@@H]2CCCO[C@@H]2[C@H](Nc2ccccn2)C1` was 2.31%; that for `CCN(CC)Cc1ccc(C(=O)N2CCCC2Cn2cccn2)o1` (stereo not given) was -10.5%; that for `CCOc1cc(C)nc(N2CCN(C(C)c3nc(C)no3)CC2)n1` (stereo not given) was -1.67%.
The value for `CC[C@H]1N(C)CCC[C@]12CCC(=O)N2Cc1ccncc1` was 7.99%; that for `O=C(CCc1nccs1)N1CCC(C(=O)O)(c2ccccc2)CC1` was 1.75%.
Then `COCc1nc2cc(NCc3nc(C)cs3)ccc2o1`, with -2.57%.
Turning to `O=C(NCC1CCOC1)c1cc(-c2cccc(Cl)c2)on1` (stereo not given), the cytotoxicity at 10 µM is -8.75%.
`O=C(c1cnccn1)N1CCO[C@H]2[C@H](OCc3cccnc3)CC[C@@H]21`: the cytotoxicity at 10 µM was -9.45%.
For the molecule `O=C(NCc1cccnc1)Nc1cc(C(F)(F)F)c[nH]c1=O`, the cytotoxicity at 10 µM is -1.78%.
The value for `CNC(=O)[C@@H]1C[C@H]2CN(Cc3ccco3)C[C@H]2N1C` was 7.76%; that for `O=C(c1ccc(CNC2CCSC2)cc1)N1CCCC1` (stereo not given) was -4.05%; that for `COCCC(=O)NCC1Cn2nnc(-c3cccc(F)c3)c2CO1` (stereo not given) was 0.0508%.
The value for `Cc1nn(CCO)c(C)c1CNC1CCc2c(Cl)cccc21` (stereo not given) was -6.34%; that for `Cc1cc(C)n(CC2CCCCN2C(=O)c2ccc3c(c2)OCO3)n1` (stereo not given) was 5.44%.
The value for `CN(CCn1ccc2ccccc21)C(=O)Cc1n[nH]c(=O)[nH]1` was -16.4%.
Turning to `COCCNC(=O)c1sc2ccccc2c1C1CCC(CN)CC1` (stereo not given), the cytotoxicity at 10 µM is -2.98%.
Then `CCc1[nH]c2c(CNC(=O)[C@@H]3CCCN3C)cc(C)cc2c1C`, with -3.33%; and `Cc1cnn(CCNCC(=O)N(C)C(C)c2ccccc2)c1` (stereo not given), with 8.83%.
The value for `CCOc1ccccc1CSc1nnc(CC2CCS(=O)(=O)C2)n1C` (stereo not given) was 10.7%; that for `O=C(NCc1ccc(Cl)cc1)C1=NOC2(CCNC2)C1` (stereo not given) was -4.21%.
The value for `Cc1ccc(C(=O)NC(CN2CCCC2=O)c2ccccc2)c(=O)[nH]1` (stereo not given) was -2.23%.
